According to ChEMBL document CHEMBL3351723, “New derivatives of lupane triterpenoids disturb breast cancer mitochondria and induce cell death” (Bioorg Med Chem, 2014):
Activity calls are given as the source filed them. The rule behind the calls is not given here.

What was measured:
Liver microsome [1] = experiment: Effect on mitochondrial transmembrane potential in Wistar Han rat liver mitochondria energized with succinate assessed as mitochondrial transmembrane electropotential at 0.333 ug/mg of protein (reference value: 204.2 +/- 5.6 mV); format: functional
Hs-578T [2] = experiment: Cytotoxicity against human Hs578T cells assessed as decrease in live cells at 1 ug/ml for 24 to 48 hrs by flow cytometry; format: functional
Outline: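 Hs578T seeded at 2.5×10^4 cells/ml, exposed to 1 μg/ml or DMSO for 24 and 48 h. Cells trypsinized and resuspended in HEPES-buffered saline with 15 mM glucose. Stained 15 min at 37°C with 1 μM ethidium homodimer and 0.1 μM calcein-AM. Green (calcein) and red (ethidium homodimer) signals read by flow cytometry. Mean ± SEM, 6 experiments.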

Liver microsome [3] = experiment: Effect on mitochondrial transmembrane potential in Wistar Han rat liver mitochondria energized with succinate assessed as ADP depolarization at 0.133 ug/mg of protein (reference value: 25.3 +/- 2.1 mV); format: functional
MCF7 = experiment: Cytotoxicity against human MCF7 cells at 0.125 to 2 ug/ml after 1 to 5 days by sulforhodamine B assay; format: functional, cell-based
Outline: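 Sulforhodamine B growth assay in high-glucose DMEM with 10% FBS. Cancer cells seeded at 1×10^4 cells/ml; compound (0.125–2 μg/ml) added 24 h after seeding and left for 1, 3 or 5 days. Cells fixed, total mass stained. Expressed as % of untreated cells at the same time point. Mean ± SEM, five independent experiments.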

Liver microsome [4] = experiment: Effect on mitochondrial transmembrane potential in Wistar Han rat liver mitochondria energized with succinate assessed as mitochondrial transmembrane electropotential at 0.133 ug/mg of protein (reference value: 204.2 +/- 5.6 mV); format: functional
Liver microsome [5] = experiment: Effect on mitochondrial transmembrane potential in Wistar Han rat liver mitochondria energized with succinate assessed as ADP depolarization at 1.333 ug/mg of protein (reference value: 25.3 +/- 2.1 mV); format: functional
Liver microsome [6] = experiment: Effect on mitochondrial transmembrane potential in Wistar Han rat liver mitochondria energized with succinate assessed as time duration of lag phase at 0.067 ug/mg of protein (reference value: 33.0 +/- 4.6 sec); format: functional
Outline: (§1)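 Isolated male Wistar rat liver mitochondria (1.5 mg protein) in 125 mM sucrose, 65 mM KCl, 5 mM KH2PO4, 2.5 mM MgCl2, 5 mM HEPES pH 7.4, 30°C, with 3 μM TPP+. Compound added for 1 min, then 10 mM succinate plus 3 μM rotenone. State 3 started with ADP (83.3 nmol/mg protein). ΔΨ read with a TPP+-selective electrode and calculated by the Kamo equation without binding correction.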

Liver microsome [7] = experiment: Effect on mitochondrial transmembrane potential in Wistar Han rat liver mitochondria energized with succinate assessed as time duration of lag phase at 1.333 ug/mg of protein (reference value: 33.0 +/- 4.6 sec); format: functional; outline: as §1
Liver microsome [8] = experiment: Effect on mitochondrial transmembrane potential in Wistar Han rat liver mitochondria energized with succinate assessed as time duration of lag phase at 0.333 ug/mg of protein (reference value: 33.0 +/- 4.6 sec); format: functional; outline: as §1
Liver microsome [9] = experiment: Effect on mitochondrial transmembrane potential in Wistar Han rat liver mitochondria energized with succinate assessed as ADP depolarization at 0.067 ug/mg of protein (reference value: 23.9 +/- 3.3 mV); format: functional
Hs-578T [10] = experiment: Cytotoxicity against human Hs578T cells at 0.125 to 2 ug/ml incubated for 6 hrs folowed by drug wash out and fresh medium addition and measured 3 days after wash out; format: functional, cell-based
Liver microsome [11] = experiment: Effect on mitochondrial transmembrane potential in Wistar Han rat liver mitochondria energized with succinate assessed as mitochondrial transmembrane electropotential at 0.06 ug/mg of protein (reference value: 198.0 +/- 5.6 mV); format: functional
Liver microsome [12] = experiment: Effect on mitochondrial transmembrane potential in Wistar Han rat liver mitochondria energized with succinate assessed as mitochondrial transmembrane electropotential at 0.133 ug/mg of protein (reference value: 198.0 +/- 5.6 mV); format: functional
Liver microsome [13] = experiment: Effect on mitochondrial transmembrane potential in Wistar Han rat liver mitochondria energized with succinate assessed as mitochondrial transmembrane electropotential at 0.667 ug/mg of protein (reference value: 198.0 +/- 5.6 mV); format: functional
Liver microsome [14] = experiment: Effect on mitochondrial transmembrane potential in Wistar Han rat liver mitochondria energized with succinate assessed as mitochondrial transmembrane electropotential at 1.333 ug/mg of protein (reference value: 198.0 +/- 5.6 mV); format: functional; outline: as §1
[15] = test system: Liver mitochondria (Rattus norvegicus); experiment: Effect on mitochondrial transmembrane potential in Wistar Han rat liver mitochondria energized with succinate assessed as time duration of lag phase at 0.333 ug/mg of protein (reference value: 40.5 +/- 4.5 sec)
Liver microsome [16] = experiment: Effect on mitochondrial transmembrane potential in Wistar Han rat liver mitochondria energized with succinate assessed as ADP depolarization at 0.667 ug/mg of protein (reference value: 23.9 +/- 3.3 mV); format: functional
Liver microsome [17] = experiment: Effect on mitochondrial transmembrane potential in Wistar Han rat liver mitochondria energized with succinate assessed as time duration of lag phase at 0.067 ug/mg of protein (reference value: 82.8 +/- 23.5 sec); format: functional; outline: as §1
Liver microsome [18] = experiment: Effect on mitochondrial transmembrane potential in Wistar Han rat liver mitochondria energized with succinate assessed as time duration of lag phase at 0.667 ug/mg of protein (reference value: 82.8 +/- 23.5 sec); format: functional; outline: as §1
Liver microsome [19] = experiment: Effect on mitochondrial transmembrane potential in Wistar Han rat liver mitochondria energized with succinate assessed as mitochondrial transmembrane electropotential at 0.333 ug/mg of protein (reference value: 216.0 +/- 7.4 mV); format: functional
Liver microsome [20] = experiment: Effect on mitochondrial transmembrane potential in Wistar Han rat liver mitochondria energized with succinate assessed as time duration of lag phase at 0.067 ug/mg of protein (reference value: 46.7 +/- 3.9 sec); format: functional; outline: as §1
Liver microsome [21] = experiment: Effect on mitochondrial transmembrane potential in Wistar Han rat liver mitochondria energized with succinate assessed as mitochondrial transmembrane electropotential at 0.333 ug/mg of protein (reference value: 220.6 +/- 2.5 mV); format: functional
Liver microsome [22] = experiment: Effect on mitochondrial transmembrane potential in Wistar Han rat liver mitochondria energized with succinate assessed as time duration of lag phase at 0.667 ug/mg of protein Rvb = 46.7 +/- 3.9 sec); format: functional; outline: as §1
Liver microsome [23] = experiment: Effect on mitochondrial transmembrane potential in Wistar Han rat liver mitochondria energized with succinate assessed as ADP depolarization at 1.333 ug/mg of protein (reference value: 34.6 +/- 1.9 mV); format: functional
Liver microsome [24] = experiment: Reduction in ADP-induced mitochondrial transmembrane electropotential in Wistar Han rat liver mitochondria energized with succinate at >0.3 ug/mg of protein; format: functional
Liver microsome [25] = experiment: Effect on mitochondrial transmembrane potential in Wistar Han rat liver mitochondria energized with succinate assessed as mitochondrial transmembrane electropotential at 0.133 ug/mg of protein (reference value: 220.6 +/- 2.5 mV); format: functional

C=C(C)[C@@H]1CC[C@]2(COC(=O)CC[n+]3ccc(N(C)C)cc3)CC[C@]3(C)[C@H](CC[C@@H]4[C@@]5(C)CC[C@H](OC(=O)CC[n+]6ccc(N(C)C)cc6)C(C)(C)[C@@H]5CC[C@]43C)[C@@H]12.[Cl-].[Cl-]
Activity (Liver microsome [1]): 204 mV | inhibition (Hs-578T [2]): Active | Activity (Liver microsome [3]): 26.2 mV | inhibition (MCF7): Active | Activity (Liver microsome [4]): 206 mV | Activity (Liver microsome [5]): 20.3 mV | TIME (Liver microsome [6]): 0.009 h | TIME (Liver microsome [7]): 0.00983 h | TIME (Liver microsome [8]): 0.00894 h

C=C(C)[C@@H]1CC[C@]2(COC(=O)C(CC)[n+]3ccc(N(C)C)cc3)CC[C@]3(C)[C@H](CC[C@@H]4[C@@]5(C)CC[C@H](OC(=O)C(CC)[n+]6ccc(N(C)C)cc6)C(C)(C)[C@@H]5CC[C@]43C)[C@@H]12 (stereo partly specified)
Activity (Liver microsome [9]): 22.3 mV | inhibition (Hs-578T [10]): Active | Activity (Liver microsome [11]): 198 mV | Activity (Liver microsome [12]): 197 mV | Activity (Liver microsome [13]): 193 mV | Activity (Liver microsome [14]): 190 mV | TIME [15]: 0.0121 h | Activity (Liver microsome [16]): 23 mV

C=C(C)[C@@H]1CC[C@]2(COC(=O)C[n+]3ccc(N(C)C)cc3)CC[C@]3(C)[C@H](CC[C@@H]4[C@@]5(C)CC[C@H](OC(=O)C[n+]6ccc(N(C)C)cc6)C(C)(C)[C@@H]5CC[C@]43C)[C@@H]12.[Cl-].[Cl-]
TIME (Liver microsome [17]): 0.0219 h | TIME (Liver microsome [18]): 0.026 h | Activity (Liver microsome [19]): 208 mV

C=C(C)[C@@H]1CC[C@]2(COC(=O)C[N+](C)(C)C(C)C)CC[C@]3(C)[C@H](CC[C@@H]4[C@@]5(C)CC[C@H](OC(=O)C[N+](C)(C)C(C)C)C(C)(C)[C@@H]5CC[C@]43C)[C@@H]12.[Cl-].[Cl-]
TIME (Liver microsome [20]): 0.0139 h | Activity (Liver microsome [21]): 213 mV | TIME (Liver microsome [22]): 0.0146 h | Activity (Liver microsome [23]): 19.8 mV | inhibition (Liver microsome [24]): Active | Activity (Liver microsome [25]): 217 mV
